Assay results pooled from the literature.
Each line is one published result; the experiments were not run side by side.
Target: Serine/threonine-protein kinase Nek4 (NEK4, Homo sapiens, UniProt P51957)

SMILES	assay	setting	remaining binding [%]
c1cncc(-c2cccc(Nc3nccc(NC4CCCCC4)n3)c2)c1	binding, competition with immobilised ligand	10 µM	100
CC1CCCN1c1nccc(-c2cnn3ncccc23)n1 (stereo not drawn)	binding	1 µM	100
Cc1cnc(Nc2ccc(C(=O)N3CCC(N4CCCC4)CC3)cc2)nc1-c1cc2ccccc2s1	binding, competition with immobilised ligand	1 µM	59
Nc1ncc2c(n1)-c1c([nH]c3ccc(C#CC4CC4)cc13)CCCC2	binding, competition with immobilised ligand	1 µM	84
COc1ncc2cc3ccccc3nc2c1C#N	cell-free assay, competition with immobilised ligand	5 µM	93
Cc1c[nH]c2nccc(Oc3c(F)cc(Nc4cc(Cl)nc(N)n4)cc3F)c12	cell-free assay, competition with immobilised ligand	0.1 µM	90
c1cnn2ncc(-c3ccnc(N4CCC45COC5)n3)c2c1	binding	1 µM	68
CCC(=O)N[C@H]1CC[C@@H](C(=O)N(C)c2ccc(-c3nc4ccccc4o3)cc2)C1	cell-free assay, competition with immobilised ligand	1 µM	99
FC(F)(F)Oc1cccc(-c2cnc3ccc(-c4ccncc4)nn23)c1	cell-free assay, competition with immobilised ligand	5 µM	94
O=C(c1ccc(Nc2ncc(Cl)c(-c3ccc(Cl)s3)n2)cc1)N1CCC(N2CCCC2)CC1	binding, competition with immobilised ligand	1 µM	30
Cn1nc(C(=O)NCc2ccc(C(=O)O)cc2)cc1-c1ccc2[nH]ccc2c1	cell-free assay, competition with immobilised ligand	0.1 µM	84
CNC(=O)[C@@H]1CC[C@@H](n2c(-c3ccc4cnccc4c3)nc3ccc(C(=O)NCc4cccc(C(N)=O)c4)cc32)C1	binding, competition with immobilised ligand	1 µM	100
C[C@H](c1cccc(C#N)c1)n1cc(Cl)cc(C(N)=O)c1=N	cell-free assay, competition with immobilised ligand	1 µM	100
COc1cnc(Nc2cccc(S(N)(=O)=O)c2)nc1N1CCN(c2ccccc2)CC1	binding, competition with immobilised ligand	1 µM	95
CCCCN(CCCC)C(=O)CN1C[C@@H](c2cc(OC)c3c(c2)OCO3)[C@H](C(=O)O)[C@H]1CC(C)(C)CCC	cell-free assay, competition with immobilised ligand	1 µM	93.9
C[C@H]1CCN(c2nccc(-c3cnn4ncccc34)n2)C1	binding	1 µM	81
Cn1nc(C(F)(F)F)cc1-c1cnc(N2CCc3cc(S(=O)(=O)Nc4c(F)cc(Cl)cc4F)cc(N4CCCC4=O)c32)nc1	cell-free assay, competition with immobilised ligand	1 µM	72
CN(c1nccc(-c2cnn3ncccc23)n1)C1CC1	binding	1 µM	100
O=C(Nc1c[nH]nc1C(=O)NC1CCNCC1)c1cc(F)cc(F)c1	binding, competition with immobilised ligand	1 µM	91
N[C@H]1CCN(c2nccc(-c3cnn4ncccc34)n2)C1	binding	1 µM	100
O=C(c1ccc(Nc2ncc(Cl)c(-c3cc4ccccc4s3)n2)cc1)N1CCC(N2CCCC2)CC1	binding, competition with immobilised ligand	1 µM	48
